We go through four compounds from PMC2939291 (Experimental parasitology, 2010).

The test system of data set [1] is egfp transfected Leishmania amazonensis amastigotes in THP-1 cells. In words: microbe, parasite or virus in culture. Format: cell-based.
Data set [2] has as its system egfp transfected Leishmania amazonensis amastigotes in PBMC derived macrophages. In words: microbe, parasite or virus in culture. It is filed as cell-based.
Data set [3] concerns Leishmania amazonensis infected cells. In words: Infection measured by standard Giemsa staining of cells. It is filed as cell-based.
For data set [4] the following is noted: standard doses (0.3 mg/kg days 1 and 2, increasing to 0.5 mg/kg) during clinical therapy; ref Atkinson, Jr. and Bennett, 1978; cited from earlier work.
Data set [5] concerns GFP-transfected Leishmania (Viannia) panamensis amastigotes in U937 cell line. Particulars: L. (V.) panamensis in U937 cells, GFP flow cytometry; ref Varela et al., 2009; cited from earlier work. (In general: In flow cytometry, cells or beads pass a laser one at a time.)
The test system of data set [6] is human PBMC derived macrophages. It is filed as cell-based.
For the next data set, the system named is THP-1 cells. In words: Trypan blue dye exclusion cytotoxicity test, THP-1 cells. Format: cell-based, human. In a few lines: (§1)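 Macrophages prepared before testing: THP-1 cells were grown in RPMI 1640 with 10% heat-inactivated FBS at 37°C and 5% CO2, then stimulated with 20 nM PMA. PBMC-derived cells were stimulated with autologous platelet-poor serum. After test compound exposure, clear (viable) and blue cells were counted on a hemocytometer to give percent viability. CC50 came from a variable-slope sigmoidal fit normalised to untreated cells. Assays were run in duplicate.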

Data set [7] relates to human PBMC derived macrophages. In words: Trypan blue dye exclusion cytotoxicity test, human PBMC derived macrophages. It is filed as cell-based. In a few lines: as §1

≈ marks a conversion by molar mass, not a printed value. Where two headings read alike, the source gives them in different places.

As a reminder, the EC50 is the concentration giving half of the maximal effect. As a reminder, the CC50 is the concentration at which the toxic effect on the cells reaches its halfway point. A lower CC50 goes with greater toxicity to the cells.

Take `C[C@@H]1[C@H](O)[C@@H](C)/C=C/C=C/C=C/C=C/C=C/C=C/C=C/[C@H](O[C@@H]2O[C@H](C)[C@@H](O)[C@H](N)[C@@H]2O)C[C@@H]2O[C@](O)(C[C@@H](O)C[C@@H](O)[C@H](O)CC[C@@H](O)C[C@@H](O)CC(=O)O[C@H]1C)C[C@H](O)[C@H]2C(=O)O` [Amphotericin B, amphotericin B]: the concentration for a half-maximal effect (EC50) in data set [1] (Leishmania amazonensis, THP-1) is 0.1445 ± 0.0005 µg/mL (≈ 0.156 µM); in data set [2] (Leishmania amazonensis, in Homo sapiens) it was 0.179 ± 0.035 µg/mL (≈ 0.194 µM); in data set [3], 0.074 µg/mL (≈ 0.0801 µM); in data set [5], 0.078 µg/mL (≈ 0.0844 µM). The “Selective Index (SI)” value in data set [1] (THP-1 cells, ratio of EC50 and CC50) stood at 105.2; in data set [2] (human PBMC derived macrophages, ratio of EC50 and CC50), 355.9; in data set [2] (human PBMC derived macrophages, ratio of EC50 and CC50, listed as amphotericin B), 356. The serum level result in data set [4] was “above 0.2 μg/ml”.
`CCCCCCCCCCCCCCCCOP(=O)([O-])OCC[N+](C)(C)C` [Miltefosine, miltefosine]: the results for the “Selective Index (SI)” value in data set [1] and in data set [2] were 1.51 and 6.13, respectively. For the same compound, the “toxicity against the macrophages” value in data set [6] is “significant toxicity”.
Consider `O.O.O.O.O.O.O.O.O.O=C([O-])[C@@H]1[O][Sb](=[O])([O][Sb]2(=[O])[O][C@H]([C@H](O)CO)[C@H](O)[C@H](C(=O)[O-])[O]2)[O][C@H]([C@H](O)CO)[C@@H]1O.[Na+].[Na+].[Na+]` (stereo partly drawn) [Sodium stibogluconate, sodium stibogluconate], for which the results for the CC50 (in the data set with THP-1 cells; in data set [7]) were 4600 ± 1100 µg/mL and 6300 ± 2800 µg/mL, respectively. Further, the EC50 in data set [2] (human PBMC derived macrophages, GFP fluorescence) was found to be 194.8 ± 36.4 µg/mL.
With meglumine antimoniate, the EC50 in data set [5] is 20 µg/mL.
